Experimental data taken from ChEMBL document CHEMBL4270620, “Synthesis and anti-fibrosis activity study of 14-deoxyandrographolide-19-oic acid and 14-deoxydidehydroandrographolide-19-oic acid derivatives” (Eur J Med Chem, 2018).
Calls of active or inactive are those of the source. No cut-off for these calls is given here.

Key:
NIH3T3 [1] = experiment: Antifibrotic activity against mouse NIH/3T3 cells assessed as inhibition of COL1A1 mRNA level at 500 nM measured after 24 hrs by qRT-PCR method; type: functional, cell-based
Method in brief: (§1)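 NIH-3T3 (DMEM/F12, 10% FBS, 37 °C, 5% CO2) given 500 nM compound without TGF-β1 for 24 h. Total RNA extracted; qPCR of α-SMA, FN, COL1A1 run 40 cycles (95 °C 5 s, 60 °C 60 s). Normalized to GAPDH, relative expression by 2^-ΔΔCt. Mean of three experiments ± SD.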

NIH3T3 [2] = experiment: Antifibrotic activity against mouse NIH/3T3 cells assessed as inhibition of cell proliferation after 72 hrs by MTT assay; type: functional, cell-based
Method in brief: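 NIH-3T3 seeded at 5000 cells/well in DMEM/F12 with 10% FBS, allowed to attach 24 h, then exposed 72 h to graded compound concentrations. MTT (5 mg/mL stock) added for 2–4 h, formazan dissolved in DMSO, OD read at 490 nm. IC50 from regression equation; three repeats, mean.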

NIH3T3 [3] = experiment: (§2) Antifibrotic activity against mouse NIH/3T3 cells assessed as inhibition of TGFbeta1-induced increase in FN mRNA level at 500 nM preincubated for 1 hr followed by TGFbeta-1 addition measured after 24 hrs by qRT-PCR method; type: functional, cell-based
Method in brief: (§3)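 NIH-3T3 cells pretreated 1 h with 500 nM compound, then stimulated with rat TGF-β1 5 ng/ml for 24 h. RNA extracted and qPCR run 40 cycles (95 °C 5 s / 60 °C 60 s). Transcripts normalized to GAPDH, fold change by 2^-ΔΔCt. n = 3, means ± SD.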

NIH3T3 [4] = experiment: (§4) Antifibrotic activity against mouse NIH/3T3 cells assessed as inhibition of TGFbeta1-induced increase in COL1A1 mRNA level at 500 nM preincubated for 1 hr followed by TGFbeta-1 addition measured after 24 hrs by qRT-PCR method; type: functional, cell-based; method in brief: as §3
NIH3T3 [5] = experiment: Antifibrotic activity against mouse NIH/3T3 cells assessed as inhibition of FN mRNA level at 500 nM measured after 24 hrs by qRT-PCR method; type: functional, cell-based; method in brief: as §1
NIH3T3 [6] = experiment: Antifibrotic activity against mouse NIH/3T3 cells assessed as inhibition of alpha-SMA mRNA level at 500 nM measured after 24 hrs by qRT-PCR method; type: functional, cell-based; method in brief: as §1
NIH3T3 [7] = experiment: (§5) Antifibrotic activity against mouse NIH/3T3 cells assessed as inhibition of TGFbeta1-induced increase in alpha-SMA mRNA level at 500 nM preincubated for 1 hr followed by TGFbeta-1 addition measured after 24 hrs by qRT-PCR method; type: functional, cell-based; method in brief: as §3
NIH3T3 [8] = experiment: as §4, with “protein expression by measuring ratio of COL1A1 to beta-actin protein” for “mRNA”, “Western blot” for “qRT-PCR”, “method (reference value: 0.26)” for “method”; type: functional
Method in brief: (§6)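 Western blot of NIH-3T3 treated with 500 nM compound plus rat TGF-β1 5 ng/ml for 24 h; PBS as control. RIPA/1% PMSF lysates quantified by BCA, run on 10% SDS-PAGE and blotted to PVDF. Blocked in 5% milk; α-SMA, FN, COL1A1 primaries 1:1000 overnight at 4 °C; HRP secondary 1:5000 for 2 h; ECL. Band intensity relative to β-actin. Three repeats, means ± SD.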

NIH3T3 [9] = experiment: as §2, with “protein expression by measuring ratio of FN to beta-actin protein” for “mRNA”, “Western blot” for “qRT-PCR”, “method (reference value: 0.95)” for “method”; type: functional; method in brief: as §6
[10] = Inhibition of cell proliferation in HUVEC at 80 uM after […] by MTT assay relative to control; type: cell-based; settings: human, HUVEC cells
Method in brief: (§7)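 MTT test on HUVEC (DMEM/F12, 10% FBS) plated at 5000 cells/well, attached 24 h, then treated at 1, 10, 40 and 80 μM for the period printed as 42 h. MTT (5 mg/mL stock) incubated 2–4 h, formazan dissolved in DMSO, absorbance at 490 nm. Proliferation relative to control; mean of three experiments.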

NIH3T3 [11] = experiment: as §5, with “protein expression by measuring ratio of alpha-SMA to beta-actin protein” for “mRNA”, “Western blot” for “qRT-PCR”, “method (reference value: 0.87)” for “method”; type: functional; method in brief: as §6
[12] = Inhibition of cell proliferation in HUVEC at 10 uM […] by MTT assay relative to control; type: cell-based; settings: human, HUVEC cells; method in brief: as §7
[13] = Mus musculus, NIH3T3, 72 h, read-out: IC50

C=C1CC[C@@H]2[C@](C)(CO)[C@H](O)CC[C@@]2(C)[C@@H]1/C=C/C1=CCOC1=O
inhibition (NIH3T3 [1]): Active
IC50 (NIH3T3 [2]; [13]): 64.3 µM
inhibition (NIH3T3 [3]): Active
inhibition (NIH3T3 [4]): Active
inhibition (NIH3T3 [5]): Active
inhibition (NIH3T3 [6]): Active
inhibition (NIH3T3 [7]): Active

C=C1CC[C@@H]2[C@](C)(CO)[C@H](O)CC[C@@]2(C)[C@@H]1C/C=C1\C=COC1=O
IC50 (NIH3T3 [2]; nih3t3): Not Active

C=C1CC[C@H]2[C@@](C)(CC[C@@H](OC(C)=O)[C@@]2(C)C(=O)OCc2ccccc2)[C@@H]1C/C=C1\C=COC1=O
IC50 (NIH3T3 [2]; [13]): 78 µM

C=C1CC[C@H]2[C@@](C)(CC[C@@H](O)[C@@]2(C)C(=O)OCc2ccccn2)[C@@H]1CCC1=CCOC1=O
IC50 (NIH3T3 [2]; [13]): 79.8 µM

C=C1CC[C@@H]2[C@](C)(CO)[C@H](O)CC[C@@]2(C)[C@@H]1CCC1=CCOC1=O [DEOXYANDROGRAPHOLIDE]
inhibition (NIH3T3 [1]): Active
IC50 (NIH3T3 [2]; [13]): 176 µM
inhibition (NIH3T3 [3]): Active
inhibition (NIH3T3 [4]): Active
inhibition (NIH3T3 [5]): Active
inhibition (NIH3T3 [6]): Active
inhibition (NIH3T3 [7]): Active

C=C1CC[C@H]2[C@@](C)(CC[C@@H](OC(C)=O)[C@@]2(C)C(=O)OCc2ccccn2)[C@@H]1/C=C/C1=CCOC1=O
IC50 (NIH3T3 [2]; [13]): 34.9 µM

C=C1CC[C@H]2[C@@](C)(CC[C@@H](OC(C)=O)[C@@]2(C)C(=O)OCc2ccccn2)[C@@H]1CCC1=CCOC1=O
IC50 (NIH3T3 [2]; [13]): 55.5 µM

C=C1CC[C@H]2[C@@](C)(CC[C@@H](OC(C)=O)[C@@]2(C)C(=O)OC)[C@@H]1CCC1=CCOC1=O
IC50 (NIH3T3 [2]; [13]): 80.6 µM

C=C1CC[C@H]2[C@@](C)(CC[C@@H](O)[C@@]2(C)C(=O)OCc2ccccc2)[C@@H]1C/C=C1\C=COC1=O
IC50 (NIH3T3 [2]; [13]): 177 µM

C=C1CC[C@H]2[C@@](C)(CC[C@@H](OC(C)=O)[C@@]2(C)C(=O)OC)[C@@H]1/C=C/C1=CCOC1=O
IC50 (NIH3T3 [2]; [13]): 32.2 µM

C=C1CC[C@H]2[C@@](C)(CC[C@@H](OC(C)=O)[C@@]2(C)C(=O)OCc2ccccc2)[C@@H]1/C=C/C1=CCOC1=O
IC50 (NIH3T3 [2]; [13]): 52.7 µM

C=C1CC[C@H]2[C@@](C)(CC[C@@H](OC(C)=O)[C@@]2(C)C(=O)OC)[C@@H]1C/C=C1\C=COC1=O
IC50 (NIH3T3 [2]; [13]): 69.7 µM

C=C1CC[C@H]2[C@@](C)(CC[C@@H](O)[C@@]2(C)C(=O)OCc2ccccc2)[C@@H]1CCC1=CCOC1=O
IC50 (NIH3T3 [2]; [13]): 37.9 µM

C=C1CC[C@H]2[C@@](C)(CC[C@@H](O)[C@@]2(C)C(=O)OC)[C@@H]1/C=C/C1=CCOC1=O
IC50 (NIH3T3 [2]; [13]): 111 µM

C=C1CC[C@H]2[C@@](C)(CC[C@@H](O)[C@@]2(C)C(=O)OCc2ccccc2)[C@@H]1/C=C/C1=CCOC1=O
Ratio (NIH3T3 [8]): 0.42
inhibition (NIH3T3 [1]): Active
IC50 (NIH3T3 [2]; [13]): 13.6 µM
inhibition (NIH3T3 [3]): Active
Ratio (NIH3T3 [9]): 0.47
inhibition (NIH3T3 [4]): Active
inhibition at 80 µM [10]: 68.7%
Ratio (NIH3T3 [11]): 0.39
inhibition (NIH3T3 [5]): Active
inhibition (NIH3T3 [6]): Active
inhibition at 10 µM [12]: 9.7%
inhibition (NIH3T3 [7]): Active

C=C1CC[C@H]2[C@@](C)(CC[C@@H](O)[C@@]2(C)C(=O)OCc2ccccn2)[C@@H]1/C=C/C1=CCOC1=O
IC50 (NIH3T3 [2]; [13]): 80.2 µM

C=C1CC[C@@H]2[C@](C)(CO)[C@H](O)CC[C@@]2(C)[C@@H]1C/C=C1/C(=O)OC[C@H]1O [ANDROGRAPHOLIDE]
inhibition (NIH3T3 [1]): Active
IC50 (NIH3T3 [2]; [13]): 95.3 µM
inhibition (NIH3T3 [3]): Active
inhibition (NIH3T3 [4]): Active
inhibition at 80 µM [10]: 26.4%
inhibition (NIH3T3 [5]): Active
inhibition (NIH3T3 [6]): Active
inhibition at 10 µM [12]: 10.4%
inhibition (NIH3T3 [7]): Active

C=C1CC[C@H]2[C@@](C)(CC[C@@H](O)[C@@]2(C)C(=O)OC)[C@@H]1CCC1=CCOC1=O
IC50 (NIH3T3 [2]; [13]): 60.6 µM

C=C1CC[C@H]2[C@@](C)(CC[C@@H](OC(C)=O)[C@@]2(C)C(=O)OCc2ccccc2)[C@@H]1CCC1=CCOC1=O
Ratio (NIH3T3 [8]): 0.38
inhibition (NIH3T3 [1]): Active
IC50 (NIH3T3 [2]; [13]): 12.9 µM
inhibition (NIH3T3 [3]): Active
Ratio (NIH3T3 [9]): 0.46
inhibition (NIH3T3 [4]): Active
inhibition at 80 µM [10]: 55.7%
Ratio (NIH3T3 [11]): 0.4
inhibition (NIH3T3 [5]): Active
inhibition (NIH3T3 [6]): Active
inhibition at 10 µM [12]: 6.6%
inhibition (NIH3T3 [7]): Active

C=C1CC[C@H]2[C@@](C)(CC[C@@H](O)[C@@]2(C)C(=O)OC)[C@@H]1C/C=C1\C=COC1=O
IC50 (NIH3T3 [2]; [13]): 177 µM
